Assay results as given in ChEMBL document CHEMBL1157061, “Polybioside, a neuroactive compound from the venom of the social wasp Polybia paulista” (J Nat Prod, 2010).
Active and inactive are the calls of the source. The calls are words filed in the database; no cut-off is given here.

How the values were obtained:
Rattus norvegicus [1] = test: Neuronal activity in Wistar rat brain piriform cortex assessed as c-Fos-immunoreactive neurons at 0.1 ug/ul, icv after 2 hrs by immunohistochemistry analysis; format: functional, tissue-based
Outline: (§1)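 Adult male Wistar rats (250-300 g) were acclimated for one week and handled twice daily. An ICV cannula was placed about 2 h before dosing. Compound was given ICV in 10 µL 0.9% saline; saline-only controls (n = 3). After 2 h, rats were perfused with 4% formaldehyde (pH 9.5). Coronal 30 µm sections were stained with rabbit anti-c-Fos (1:5000, 18 h, RT), biotinylated goat anti-rabbit, ABC and DAB, with thionin counterstain. Immunoreactive cells were counted in fixed areas; Student's t-test, p<0.05.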

Rattus norvegicus [2] = test: Neurotoxicity in Wistar rat assessed as partial closing of eyelids with porphyrin accumulation at 10 ng/kg, icv after 10 mins up to 30 mins; format: toxicity, organism-based, Eyelid; details: in vivo, icv_or_intrathecal, 1e-05 mg/kg
Outline: (§2)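 Adult male Wistar rats (250-300 g, acclimated one week) received 10 ng/kg ICV in 0.9% saline through a cannula placed about 2 h earlier. Behaviour was observed afterwards, including convulsions, piloerection and eye signs. Sensorimotor reflexes were scored by righting reflex and wire suspension test, with follow-up to recovery at 80 min.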

Rattus norvegicus [3] = test: Neurotoxicity in Wistar rat assessed as localized diffuse piloerection on head at 10 ng/kg, icv up to 10 mins; format: toxicity, organism-based; details: in vivo, icv_or_intrathecal, 1e-05 mg/kg; outline: as §2
Rattus norvegicus [4] = test: Neurotoxicity in Wistar rat assessed as tonic clonic crises at 10 ng/kg, icv up to 10 mins; format: toxicity, organism-based; details: in vivo, icv_or_intrathecal, 1e-05 mg/kg; outline: as §2
Thalamus = test: Neuronal activity in Wistar rat brain paraventricular nucleus of thalamus assessed as c-Fos-immunoreactive neurons at 0.1 ug/ul, icv after 2 hrs by immunohistochemistry analysis; format: functional, tissue-based; outline: as §1
Rattus norvegicus [5] = test: Neurotoxicity in Wistar rat assessed as localized diffuse piloerection around neck at 10 ng/kg, icv up to 10 mins; format: toxicity, organism-based; details: in vivo, icv_or_intrathecal, 1e-05 mg/kg; outline: as §2
Brain [6] = test: Neuronal activity in Wistar rat brain dorsal intermediate nucleus assessed as c-Fos-immunoreactive neurons at 0.1 ug/ul, icv after 2 hrs by immunohistochemistry analysis; format: functional, tissue-based; outline: as §1
Hypothalamus = test: Neuronal activity in Wistar rat brain paraventricular nucleus of hypothalamus assessed as c-Fos-immunoreactive neurons at 0.1 ug/ul, icv after 2 hrs by immunohistochemistry analysis; format: functional, tissue-based; outline: as §1
Rattus norvegicus [7] = test: Neurotoxicity in Wistar rat at 100 ng/kg, iv; format: toxicity, organism-based; details: in vivo, 0.0001 mg/kg
Outline: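 Given peripherally at 100 ng/kg through an intravenous catheter placed in Wistar rats anaesthetised with chloral hydrate (7%, 350 mg/kg ip), to test passage across the blood-brain barrier; behaviour was then observed.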

Brain [8] = test: Neuronal activity in Wistar rat brain dorsomedial hyphalamic nucleus assessed as c-Fos-immunoreactive neurons at 0.1 ug/ul, icv after 2 hrs by immunohistochemistry analysis; format: functional, tissue-based; outline: as §1
Brain [9] = test: Neuronal activity in Wistar rat brain reuniens nucleus assessed as c-Fos-immunoreactive neurons at 0.1 ug/ul, icv after 2 hrs by immunohistochemistry analysis; format: functional, tissue-based; outline: as §1
Rattus norvegicus [10] = test: Neurotoxicity in Wistar rat assessed as convulsion at 10 ng/kg, icv after 5 mins; format: toxicity, organism-based; details: in vivo, icv_or_intrathecal, 1e-05 mg/kg; outline: as §2
Brain [11] = test: Neuronal activity in Wistar rat brain anterior hyphalamic area assessed as c-Fos-immunoreactive neurons at 0.1 ug/ul, icv after 2 hrs by immunohistochemistry analysis; format: functional, tissue-based; outline: as §1
Rattus norvegicus [12] = test: Neuronal activity in Wistar rat brain lateral septal nucleus dorsal assessed as c-Fos-immunoreactive neurons at 0.1 ug/ul, icv after 2 hrs by immunohistochemistry analysis; format: functional, tissue-based; outline: as §1
Rattus norvegicus [13] = test: Neuronal activity in Wistar rat brain rhomboid nucleus assessed as c-Fos-immunoreactive neurons at 0.1 ug/ul, icv after 2 hrs by immunohistochemistry analysis; format: functional, tissue-based; details: Rhomboidal nucleus; outline: as §1
Rattus norvegicus [14] = test: Neurotoxicity in Wistar rat assessed as loss of sensor motor reflexes at 10 ng/kg, icv after 30 mins by wire suspension test; format: toxicity, organism-based; details: in vivo, icv_or_intrathecal, 1e-05 mg/kg, 0.5 h; outline: as §2
Hippocampus = test: Neuronal activity in Wistar rat brain hippocampus assessed as c-Fos-immunoreactive neurons at 0.1 ug/ul, icv after 2 hrs by immunohistochemistry analysis; format: functional, tissue-based; outline: as §1

In the case of `N=C(CCc1c[nH]cn1)O[C@H]1O[C@H](CO)[C@@H](O)[C@H](O)[C@H]1O` [POLYBIOSIDE], the Activity (Rattus norvegicus [1]) was “Active”, the Activity (Rattus norvegicus [2]) was “Toxic” and the Activity (Rattus norvegicus [3]) was “Toxic”. The Activity (Rattus norvegicus [4]) was “Toxic”, the Activity (Thalamus) was “Active” and the Activity (Rattus norvegicus [5]) was “Toxic”. For the same compound, the Activity (Brain [6]) was “Active”, the Activity (Hypothalamus) was “Active” and the Activity (Rattus norvegicus [7]) was “Toxic”. The Activity (Brain [8]) was “Active”, the Activity (Brain [9]) was “Active” and the Activity (Rattus norvegicus [10]) was “Toxic”. The Activity (Brain [11]) was “Active”, the Activity (Rattus norvegicus [12]) was “Active” and the Activity (Rattus norvegicus [13]) was “Active”. For the same compound, the Activity (Rattus norvegicus [14]) was “Toxic” and the Activity (Hippocampus) was “Active”.
